{"source": "paper PMC3873001", "about": "(Bioorganic & medicinal chemistry, 2013)", "key": {"[1]": {"system": "T. b. rhodesiense bloodstream form trypomastigotes (STIB 900)", "assay": "In vitro growth inhibition of T. b. rhodesiense bloodstream form trypomastigotes", "type": "cell-based, Trypanosoma b. rhodesiense", "details": "for SI (T.b.rhod.): SI = IC50 in L6 cells / IC50 in T.b. rhodesiense; for IC50: Trypanosoma brucei, RHODESIENSE|STIB900, read-out: T.b.rhod. IC-50; for reduction of anti-HAT activity compared to 3-nitrotriazole counterpart: 2-nitroimidazole analog vs 3-nitrotriazole counterpart (13 vs 9; 14 vs 11); for activity designation against T.b. rhodesiense: TDR criteria on IC50"}, "[2]": {"system": "L. donovani axenic amastigotes (MHOM-ET-67/L82)", "assay": "In vitro growth inhibition of axenically cultured L. donovani amastigotes", "type": "cell-based, Leishmania donovani", "details": "for IC50: Leishmania donovani, read-out: L.don. axen. IC-50; for SI (L.don. axen.): SI = IC50 in L6 cells / IC50 in L. donovani"}, "[3]": {"system": "T. cruzi amastigotes (Tulahuen C4) in infected L6 myoblasts", "assay": "In vitro growth inhibition of T. cruzi amastigotes in infected L6 myoblasts", "type": "cell-based", "details": "for IC50: Trypanosoma cruzi, TULAHUEN, L6, read-out: T. cruzi IC-50; for reduction of antichagasic activity compared to 3-nitrotriazole counterpart: 2-nitroimidazole analog vs 3-nitrotriazole counterpart (13 vs 9; 14 vs 11); for reduction of antichagasic activity compared to 5: compared to compound 5"}, "[4]": {"assay": "Cytotoxicity assessment using L6 cells", "type": "cell-based", "details": "rat, L6 cells (rat skeletal myoblasts)", "outline": "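Rat skeletal myoblasts (L6) were tested for growth inhibition as the host-cell toxicity counterpart to the parasite assays. IC50 was calculated by linear regression from sigmoidal dose-inhibition curves. Values are means of two independent assays, varying by less than ±50%.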"}}}
{"compound": "Cl.Cl.O=[N+]([O-])c1ncn(CCCN2CCN(c3ccc(C(F)(F)F)cc3)CC2)n1", "note": "[Compound 3]", "values": [{"measurement": "SI (T.b.rhod.)", "setting": "[1]", "result": 10}, {"measurement": "IC50", "setting": "[1]", "result": 5.33, "unit": "µM"}, {"measurement": "IC50", "setting": "[2]", "result": 25.9, "unit": "µM"}, {"measurement": "SI (L.don. axen.)", "setting": "[2]", "result": 2}, {"measurement": "IC50", "setting": "[3]", "result": 0.04, "unit": "µM"}]}
{"compound": "Cl.Cl.Cl.Cl.O=[N+]([O-])c1nccn1CCCN1CCN(Cc2ccc(Cl)c(Cl)c2)CC1", "note": "[Compound 14, 1-[(3,4-dichlorophenyl)methyl]-4-[3-(2-nitro-1H-imidazol-1-yl)propyl]piperazine dihydrochloride]", "values": [{"measurement": "reduction of anti-HAT activity compared to 3-nitrotriazole counterpart", "setting": "[1]", "result": "~14", "unit": "fold"}, {"measurement": "reduction of antichagasic activity compared to 3-nitrotriazole counterpart", "setting": "[3]", "result": "about 33 fold"}]}
{"compound": "Cl.Cl.Cl.Cl.O=[N+]([O-])c1ncn(CCCN2CCN(c3ccc(Cl)c(Cl)c3)CC2)n1", "note": "[Compound 7, 1-(3,4-dichlorophenyl)-4-[3-(3-nitro-1H-1,2,4-triazol-1-yl)propyl]piperazine dihydrochloride]", "values": [{"measurement": "activity designation against T.b. rhodesiense", "setting": "[1]", "result": "active"}]}
{"compound": "O=[N+]([O-])c1ncn(CCCN2CCN(c3ccncc3)CC2)n1", "note": "[Compound 6, 1-[3-(3-nitro-1H-1,2,4-triazol-1-yl)propyl]-4-(pyridin-4-yl)piperazine]", "values": [{"measurement": "reduction of antichagasic activity compared to 5", "setting": "[3]", "result": "more than 10 fold"}]}
{"compound": "COc1ccc(N2CCN(CCCn3cnc([N+](=O)[O-])n3)CC2)cc1", "note": "[Compound 9, 1-(4-methoxyphenyl)-4-[3-(3-nitro-1H-1,2,4-triazol-1-yl)propyl]piperazine dihydro-chloride]", "values": [{"measurement": "IC50", "setting": "[4]", "result": 125, "unit": "µM"}]}
{"compound": "O=[N+]([O-])c1ncn(CCCNc2nc3ccc(Cl)cc3s2)n1", "note": "[Compound 15, 6-chloro-N-[3-(3-nitro-1H-1,2,4-triazol-1-yl)propyl]-1,3-benzothiazol-2-amine]", "values": [{"measurement": "activity designation against T.b. rhodesiense", "setting": "[1]", "result": "active"}, {"measurement": "activity designation against L. donovani", "setting": "[2]; TDR criteria on IC50", "result": "moderately active (IC50 = 1.0-6.0 μM)"}]}
{"compound": "O=[N+]([O-])c1ncn(CCCCNc2nc3ccc(Cl)cc3s2)n1", "note": "[Compound 17, 6-chloro-N-[4-(3-nitro-1H-1,2,4-triazol-1-yl)butyl]-1,3-benzothiazol-2-amine]", "values": [{"measurement": "activity designation against T.b. rhodesiense", "setting": "[1]", "result": "active"}]}
{"compound": "Cl.Cl.O=[N+]([O-])c1ncn(CCCN2CCN(c3ncccn3)CC2)n1", "note": "[Compound 4, 2-{4-[3-(3-nitro-1H-1,2,4-triazol-1-yl)propyl]piperazin-1-yl}pyrimidine dihydrochloride]", "values": [{"measurement": "reduction of antichagasic activity compared to 5", "setting": "[3]", "result": 2, "unit": "fold"}]}
{"compound": "Cl.Cl.O=[N+]([O-])c1ncn(CCCCN2CCN(Cc3ccc(C(F)(F)F)cc3)CC2)n1", "note": "[Compound 2]", "values": [{"measurement": "SI (T.b.rhod.)", "setting": "[1]", "result": 99}, {"measurement": "IC50", "setting": "[1]", "result": 1.2, "unit": "µM"}, {"measurement": "IC50", "setting": "[2]", "result": 44.5, "unit": "µM"}, {"measurement": "SI (L.don. axen.)", "setting": "[2]", "result": 3}, {"measurement": "IC50", "setting": "[3]", "result": 0.412, "unit": "µM"}]}
{"compound": "COc1ccc(N2CCN(CCCn3ccnc3[N+](=O)[O-])CC2)cc1.Cl.Cl", "note": "[Compound 13, 1-(4-methoxyphenyl)-4-[3-(2-nitro-1H-imidazol-1-yl)propyl]piperazine dihydro-chloride]", "values": [{"measurement": "reduction of anti-HAT activity compared to 3-nitrotriazole counterpart", "setting": "[1]", "result": "~2", "unit": "fold"}, {"measurement": "reduction of antichagasic activity compared to 3-nitrotriazole counterpart", "setting": "[3]", "result": "about 62 fold"}]}
{"compound": "O=[N+]([O-])c1nccn1CCCCNc1nc2ccc(Cl)cc2s1", "note": "[Compound 20, 6-chloro-N-[4-(2-nitro-1H-imidazol-1-yl)butyl]-1,3-benzothiazol-2-amine]", "values": [{"measurement": "IC50", "setting": "[2]", "result": 7.3, "unit": "µM"}]}
{"compound": "Cl.Cl.O=[N+]([O-])c1ncn(CCCN2CCN(Cc3ccc(C(F)(F)F)cc3)CC2)n1", "note": "[Compound 1]", "values": [{"measurement": "IC50", "setting": "[4]", "result": "> 191", "unit": "µM"}, {"measurement": "IC50", "setting": "[1]", "result": 1.38, "unit": "µM"}, {"measurement": "IC50", "setting": "[2]", "result": 58.1, "unit": "µM"}, {"measurement": "SI (L.don. axen.)", "setting": "[2]", "result": ">3"}, {"measurement": "IC50", "setting": "[3]", "result": 0.34, "unit": "µM"}]}
